# Activity calls are given as the source filed them. The rule behind the calls is not given here.
# How the values were obtained:
# [1] = test system: RAW264.7; experiment: (§1) Cytotoxicity against mouse RAW264.7 cells assessed as cell survival rate at 10 uM; format: cell-based; settings: raw264.7, 10 µM
# [2] = Cytotoxicity against human HL7702 cells assessed as cell survival rate at 10 uM incubated for 24 hrs by MTT assay; format: cell-based; settings: HL7702 (L02) cells, read-out: Activity
# Outline: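 HL-7702 human normal hepatic cells exposed to 10 μM compound for 24 h; viability measured by MTT assay and given as survival rate, mean ± SD of three experiments.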
# [3] = test system: RAW264.7; experiment: Antiinflammatory activity in mouse RAW264.7 cells assessed as decrease in LPS-induced IL-6 secretion at 10 microM incubated for 30 mins followed by LPS stimulation and measured after 24 hrs by ELISA relative to control; format: functional; settings: RAW264.7, 24.5 h, time 1470 min
# Outline: (§2)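 RAW264.7 cells in DMEM with 10% FBS at 37 °C, 5% CO₂; pretreated with 10 μM for 30 min, then LPS 0.5 μg/mL for 24 h. Medium TNF-α and IL-6 measured by ELISA and normalized to total protein of viable cells; percent inhibition, mean ± SD of three experiments.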
# [4] = as §1; format: cell-based; settings: RAW264.7 cells, read-out: Activity
# [5] = test system: Rattus norvegicus; experiment: Antiinflammatory activity against LPS-induced acute lung injury rat model assessed as reduction in destruction of epithelial and endothelial cell structure in lungs at 10 to 20 mg/kg administered before LPS instillation and measured after 6 hrs by hematoxylin and eosin staining based microscopic analysis; format: functional, organism-based; settings: dose 10-20 mg/kg
# Outline: (§3)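 Rats pretreated at 10 or 20 mg/kg, then intratracheal LPS; lungs taken 6 h later, fixed in 4% paraformaldehyde, paraffin-embedded, cut at 5 μm, stained with hematoxylin-eosin, and examined by light microscopy for edema, hemorrhage, cell infiltration and epithelial/endothelial damage.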
# [6] = test system: Rattus norvegicus; experiment: Antiinflammatory activity against LPS-induced acute lung injury rat model assessed as reduction in TNF-alpha level in BALF at 10 to 20 mg/kg administered before LPS instillation and measured after 6 hrs by ELISA; format: functional, organism-based; settings: dose 10-20 mg/kg
# Outline: (§4)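 Rats given intratracheal LPS after pretreatment at 10 or 20 mg/kg; killed 6 h after LPS under anaesthesia; BALF and lung collected. BALF IL-6 and TNF-α measured by ELISA in BALF supernatant; serum IL-6 measured; BALF total cells counted; lung MPO activity and TNF-α immunostaining assessed.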
# [7] = Chemical stability of compound in PBS buffer containing 5% DMSO at pH 7.4 measured every 5 mins for 25 mins by UV-Vis absorption spectral analysis; format: physicochemical; settings: pH 7.4, 25 min
# Outline: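 Compound diluted from 1 mM stock in phosphate buffer pH 7.4 containing 5% DMSO; UV-visible spectra recorded from 250 to 600 nm at 25 °C in a 1 cm quartz cuvette, every 5 min for 25 min.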
# [8] = test system: RAW264.7; experiment: Antiinflammatory activity in mouse RAW264.7 cells assessed as decrease in LPS-induced TNF-alpha secretion incubated for 30 mins followed by LPS stimulation and measured after 24 hrs by ELISA; format: functional, cell-based; settings: dose 1-10 µM, time 1470.0 min
# Outline: (§5)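 RAW264.7 cells seeded at 4.0×10^5/plate overnight; pretreated at 1, 2.5, 5 or 10 μM for 30 min, then with or without LPS 0.5 μg/mL for 24 h. Medium IL-6 and TNF-α measured by ELISA and normalized to total protein; percent of LPS control, mean ± SEM of three independent experiments.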
# [9] = test system: Rattus norvegicus; experiment: Antiinflammatory activity against LPS-induced acute lung injury rat model assessed as reduction in total cells in BALF at 10 to 20 mg/kg administered before LPS instillation and measured after 6 hrs; format: functional, organism-based; settings: dose 10-20 mg/kg; outline: as §4
# [10] = test system: Rattus norvegicus; experiment: Antiinflammatory activity against LPS-induced acute lung injury rat model assessed as reduction in IL-6 level in serum at 10 to 20 mg/kg administered before LPS instillation and measured after 6 hrs by ELISA; format: functional, organism-based; settings: dose 10-20 mg/kg; outline: as §4
# [11] = test system: BEAS-2B; experiment: Antiinflammatory activity in human BEAS-2B cells assessed as reduction in LPS-induced TNFalpha mRNA expression incubated for 30 mins followed by LPS stimulation and measured after 24 hrs by qRT-PCR analysis; format: functional, cell-based; settings: dose 10-20 µM, time 1470.0 min
# Outline: (§6)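 Beas-2B cells seeded at 7.0×10^5/plate overnight at 37 °C, 5% CO₂; pretreated with 10 μM for 30 min, then LPS 1 μg/mL for 24 h. Total RNA extracted with TRIZOL; two-step SYBR Green RT-qPCR. Expressed as percent of LPS control; mean ± SEM of three independent experiments.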
# [12] = test system: BEAS-2B; experiment: Antiinflammatory activity in human BEAS-2B cells assessed as reduction in LPS-induced IL-1beta mRNA expression incubated for 30 mins followed by LPS stimulation and measured after 24 hrs by qRT-PCR analysis; format: functional, cell-based; settings: dose 10-20 µM, time 1470.0 min; outline: as §6
# [13] = test system: Rattus norvegicus; experiment: Antiinflammatory activity against LPS-induced acute lung injury rat model assessed as reduction in TNFalpha expression in lung tissue at 10 to 20 mg/kg administered before LPS instillation and measured after 6 hrs by immunohistochemical analysis; format: functional, organism-based; settings: dose 10-20 mg/kg; outline: as §4
# [14] = test system: Rattus norvegicus; experiment: Antiinflammatory activity against LPS-induced acute lung injury rat model assessed as reduction in total protein content in BALF at 10 to 20 mg/kg administered before LPS instillation and measured after 6 hrs by BCA protein assay; format: functional, organism-based; settings: dose 10-20 mg/kg
# Outline: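 Left lung lavaged with saline (3 × 1.5 mL) 6 h after intratracheal LPS in rats pretreated at 10 or 20 mg/kg; lavage spun at 1000 rpm for 10 min; supernatant protein measured by BCA assay.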
# [15] = Aqueous kinetic solubility of compound at pH 7.4; format: physicochemical; settings: read-out: Kinetic_solubility
# [16] = Octanol-water partition coefficient, logP of compound; format: physicochemical
# [17] = test system: BEAS-2B; experiment: Antiinflammatory activity in human BEAS-2B cells assessed as reduction in LPS-induced VCAM-1 mRNA expression incubated for 30 mins followed by LPS stimulation and measured after 24 hrs by qRT-PCR analysis; format: functional, cell-based; settings: dose 10-20 µM, time 1470.0 min; outline: as §6
# [18] = test system: Rattus norvegicus; experiment: Antiinflammatory activity against LPS-induced acute lung injury rat model assessed as reduction in CD-68 stained macrophage numbers in lungs at 10 to 20 mg/kg administered before LPS instillation and measured after 6 hrs by immunohistochemical analysis; format: functional, organism-based; settings: dose 10-20 mg/kg
# Outline: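 Lung sections from rats given intratracheal LPS, pretreated at 10 or 20 mg/kg, killed 6 h after LPS; immunohistochemistry for the macrophage marker CD68, with CD68-positive cells counted.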
# [19] = test system: Rattus norvegicus; experiment: Antiinflammatory activity against LPS-induced acute lung injury rat model assessed as reduction in lung wet/dry ratio at 10 to 20 mg/kg administered before LPS instillation and measured after 6 hrs; format: functional, organism-based; settings: dose 10-20 mg/kg
# Outline: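 Edema index in rats killed 6 h after intratracheal LPS, with pretreatment at 10 or 20 mg/kg: right upper lung lobe excised, blotted and weighed wet, then dried at 65 °C for 48 h and reweighed; wet/dry weight ratio calculated.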
# [20] = test system: Rattus norvegicus; experiment: Antiinflammatory activity against LPS-induced acute lung injury rat model assessed as reduction in inflammatory cell infiltration in lungs at 10 to 20 mg/kg administered before LPS instillation and measured after 6 hrs by hematoxylin and eosin staining based microscopic analysis; format: functional, organism-based; settings: dose 10-20 mg/kg; outline: as §3
# [21] = test system: RAW264.7; experiment: Antiinflammatory activity in mouse RAW264.7 cells assessed as decrease in LPS-induced TNF-alpha secretion at 10 microM incubated for 30 mins followed by LPS stimulation and measured after 24 hrs by ELISA relative to control; format: functional; settings: RAW264.7, 24.5 h, time 1470 min; outline: as §2
# [22] = test system: Rattus norvegicus; experiment: Antiinflammatory activity against LPS-induced acute lung injury rat model assessed as reduction in lung edema at 10 to 20 mg/kg administered before LPS instillation and measured after 6 hrs by hematoxylin and eosin staining based microscopic analysis; format: functional, organism-based; settings: dose 10-20 mg/kg; outline: as §3
# [23] = test system: Rattus norvegicus; experiment: Antiinflammatory activity against LPS-induced acute lung injury rat model assessed as decrease in neutrophil infiltration in lungs by measuring decrease in MPO activity at 10 to 20 mg/kg administered before LPS instillation and measured after 6 hrs; format: functional, organism-based; settings: dose 10-20 mg/kg; outline: as §4
# [24] = test system: RAW264.7; experiment: Antiinflammatory activity in mouse RAW264.7 cells assessed as decrease in LPS-induced IL-6 secretion incubated for 30 mins followed by LPS stimulation and measured after 24 hrs by ELISA; format: functional, cell-based; settings: dose 1-10 µM, time 1470.0 min; outline: as §5
# [25] = test system: Mus musculus; experiment: Antiinflammatory activity against LPS-induced septic shock C57BL/6 mouse model assessed as proportion of died animals at 10 mg/kg, iv administered daily before LPS administration and monitored for 7 days (reference value: 100%); format: functional; settings: time 7 day
# Outline: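 Male C57BL/6 mice, n = 10 per group, were given the test agent as its hydrochloride salt (10 mg/kg IV) or saline vehicle. LPS (20 mg/kg IP) was injected afterwards. Survival was recorded every 24 h for 7 days after LPS.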
# [26] = test system: Rattus norvegicus; experiment: Antiinflammatory activity against LPS-induced acute lung injury rat model assessed as reduction in IL-6 level in BALF at 10 to 20 mg/kg administered before LPS instillation and measured after 6 hrs by ELISA; format: functional, organism-based; settings: dose 10-20 mg/kg; outline: as §4
# [27] = test system: Rattus norvegicus; experiment: Antiinflammatory activity against LPS-induced acute lung injury rat model assessed as reduction in alveolar hemorrhage in lungs at 10 to 20 mg/kg administered before LPS instillation and measured after 6 hrs by hematoxylin and eosin staining based microscopic analysis; format: functional, organism-based; settings: dose 10-20 mg/kg; outline: as §3
# [28] = test system: BEAS-2B; experiment: Antiinflammatory activity in human BEAS-2B cells assessed as reduction in LPS-induced IL-6 mRNA expression incubated for 30 mins followed by LPS stimulation and measured after 24 hrs by qRT-PCR analysis; format: functional, cell-based; settings: dose 10-20 µM, time 1470.0 min; outline: as §6
structure (smiles),measurement,setting,value
C=CCc1cc(/C=C2\CN(C)C/C(=C\c3ccc(O)c(CC=C)c3)C2=O)ccc1O,Activity,[1],Non-Toxic
same,"viability at 24 h, 10 µM",[2],80.3%
same,inhibition at 10 µM,[3],57.1%
C=CCc1cc(/C=C2\CN(C(C)C)C/C(=C\c3ccc(O)c(CC=C)c3)C2=O)ccc1O,Activity,[1],Non-Toxic
same,"viability at 24 h, 10 µM",[2],85.1%
same,inhibition at 10 µM,[3],71.6%
C=CCc1cc(/C=C2\CN(CCC)C/C(=C\c3ccc(O)c(CC=C)c3)C2=O)ccc1O,Activity,[1],Non-Toxic
same,"viability at 24 h, 10 µM",[2],75.2%
same,inhibition at 10 µM,[3],76.1%
C=CCc1cc(/C=C2\CN(CC)C/C(=C\c3ccc(O)c(CC=C)c3)C2=O)ccc1O,Activity,[1],Non-Toxic
same,"viability at 24 h, 10 µM",[2],79.6%
same,inhibition at 10 µM,[3],67.6%
C=CCc1cc(/C=C2\CN(C(=O)c3ccc(Cl)cc3)C/C(=C\c3ccc(O)c(CC=C)c3)C2=O)ccc1O,viability at 10 µM,[4],< 70%
same,"viability at 24 h, 10 µM",[2],66.2%
same,inhibition at 10 µM,[3],89.2%
C=CCc1cc(/C=C2\CN(C3CC3)C/C(=C\c3ccc(N4CCN(C)CC4)cc3)C2=O)ccc1O,Activity,[5],Active
same,Activity,[6],Active
same,Stabilty,[7],Stable
same,inhibition,[8],Dose-dependent effect
same,Activity,[9],Active
same,Activity,[10],Active
same,Activity,[11],Dose-dependent effect
same,Activity,[12],Dose-dependent effect
same,Activity,[13],Active
same,Activity,[14],Active
same,solubility kinetic,[15],22.5 mg/mL
same,"viability at 24 h, 10 µM",[2],90.3%
same,logP,[16],3.48
same,Activity,[17],Dose-dependent effect
same,Activity,[18],Active
same,Activity,[19],Active
same,Activity,[20],Active
same,inhibition at 10 µM,[21],43.8%
same,Activity,[22],Active
same,Activity,[23],Active
same,inhibition,[24],Dose-dependent effect
same,Activity,[25],50%
same,Activity,[26],Active
same,inhibition at 10 µM,[3],83.3%
same,Activity,[27],Active
same,Activity,[28],Dose-dependent effect
C=CCc1cc(/C=C2\CN(C(=O)c3ccc(F)cc3)C/C(=C\c3ccc(O)c(CC=C)c3)C2=O)ccc1O,Activity,[1],Non-Toxic
same,"viability at 24 h, 10 µM",[2],78%
same,inhibition at 10 µM,[3],86.8%
C=CCc1cc(/C=C2\CN(C3CC3)C/C(=C\c3ccc(N(C)C)cc3)C2=O)ccc1O,solubility kinetic,[15],17.1 mg/mL
same,"viability at 24 h, 10 µM",[2],89.4%
same,logP,[16],3.5
same,inhibition at 10 µM,[21],35%
same,inhibition at 10 µM,[3],74.4%
C=CCc1cc(/C=C2\CN(Cc3ccccc3)C/C(=C\c3ccc(O)c(CC=C)c3)C2=O)ccc1O,viability at 10 µM,[4],< 70%
same,"viability at 24 h, 10 µM",[2],62.1%
same,inhibition at 10 µM,[3],45.8%

# From ChEMBL document CHEMBL4715721, “Synthesis and optimization of novel allylated mono-carbonyl analogs of curcumin (MACs) act as potent anti-inflammatory agents against LPS-induced acute lung injury (ALI) in rats” (Eur J Med Chem, 2016)
